Test results as given in ChEMBL document CHEMBL1152769, “Exploiting the pyrazolo[3,4-d]pyrimidin-4-one ring system as a useful template to obtain potent adenosine deaminase inhibitors” (J Med Chem, 2009).
Values belong to the molecule of their own block, whether it stands above or below them. Activity calls are given as the source filed them. The calls are words filed in the database; no cut-off is given here.

Columns and labels:
[1] = Inhibition of bovine spleen adenosine deaminase type 9 by spectrophotometry; parameters: species or system Bos taurus
Procedure, shortened: (§1)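 Bovine spleen ADA type IX (0.3 nM) with 50 µM adenosine in 50 mM potassium phosphate, pH 7.2, at 30 °C. Deamination read as the A262 change over 2 min, against a substrate-free blank. DMSO ≤4% final. Screened at 10^-5 M; actives retested at 10-5 to 10-11 M in triplicate. IC50 taken by linear regression of log concentration-response, then converted to Ki by Cheng-Prusoff.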

Bos taurus = species on record: Bos taurus; experiment: Inhibition of bovine spleen adenosine deaminase type 9 at <= 10 uM by spectrophotometry; procedure, shortened: as §1
Rattus norvegicus [2] = experiment: Antiinflammatory activity in DNBS-induced Sprague-Dawley rat colitis model assessed as reduction in DNBS-induced increase in colonic tissue malondialdehyde level at 5 to 45 umol/kg, ip for 7 days administered 1 day before colitis induction; type: functional, organism-based
Procedure, shortened: (§2)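 Rats (male Sprague-Dawley) received intrarectal DNBS (15 mg in 50% ethanol), with ip dosing for 7 days from 1 day before; n=6 per group. Colon was taken at day 6, homogenized in cold 20 mmol/L Tris-HCl, pH 7.4, and spun 1500g for 10 min at 4 °C. MDA was measured by colorimetric kit and expressed as µmol per mg tissue.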

Rattus norvegicus [3] = experiment: Antiinflammatory activity in DNBS-induced Sprague-Dawley rat colitis model assessed as reduction in DNBS-induced increase in spleen weight at 0.25 umol/kg, ip for 7 days administered 1 day before colitis induction; type: functional, organism-based
Procedure, shortened: (§3)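 Colitis was induced in male Sprague-Dawley rats (250-300 g) by intrarectal DNBS, 15 mg in 0.25 mL 50% ethanol, under isoflurane. Drug was given ip daily for 7 days from 1 day before induction; six rats per group; vehicle controls. Spleen was weighed at assessment 6 days after DNBS and expressed as % increase, as an index of systemic inflammation.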

Rattus norvegicus [4] = experiment: Antiinflammatory activity in DNBS-induced Sprague-Dawley rat colitis model assessed as reduction in DNBS-induced macroscopic damage in colon at 0.25 umol/kg, ip for 7 days administered 1 day before colitis induction; type: functional, organism-based
Procedure, shortened: (§4)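 DNBS colitis was induced in male Sprague-Dawley rats (250-300 g): 15 mg in 0.25 mL 50% ethanol given intrarectally. Dosing was ip for 7 days, beginning 1 day before DNBS; n=6 per group; vehicle controls. Six days after DNBS, the whole colon was scored for macroscopic damage by two observers blinded to treatment.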

Rattus norvegicus [5] = experiment: Antiinflammatory activity in DNBS-induced Sprague-Dawley rat colitis model assessed as reduction in DNBS-induced increase in colonic tissue TNFalpha level at 0.25 umol/kg, ip for 7 days administered 1 day before colitis induction; type: functional, organism-based
Procedure, shortened: (§5)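 In male Sprague-Dawley rats with intrarectal DNBS colitis (15 mg in 50% ethanol), dosing was ip for 7 days from 1 day before induction; six per group. Colon samples from day 6 were stored at -80 °C, homogenized at 4 °C in PBS, pH 7.2 (0.3 mL/100 mg), and centrifuged at 13400g for 20 min. TNF-α was measured by ELISA and expressed as pg/mg tissue.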

Rattus norvegicus [6] = experiment: Antiinflammatory activity in DNBS-induced Sprague-Dawley rat colitis model assessed as reduction in DNBS-induced increase in colonic tissue malondialdehyde level at 0.25 umol/kg, ip for 7 days administered 1 day before colitis induction; type: functional, organism-based; procedure, shortened: as §2
Rattus norvegicus [7] = experiment: Antiinflammatory activity in DNBS-induced Sprague-Dawley rat colitis model assessed as body weight loss at 5 umol/kg, ip for 7 days administered 1 day before colitis induction; type: functional
Procedure, shortened: (§6)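 Male Sprague-Dawley rats (250-300 g) under brief isoflurane received 15 mg DNBS in 0.25 mL 50% ethanol intrarectally, 8 cm proximal to anus. Drug was given ip for 7 days starting 1 day before DNBS; controls received vehicle; n=6 per group. Body weight was recorded daily from the start of dosing, and the change was taken at day 6 after DNBS.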

Rattus norvegicus [8] = experiment: Antiinflammatory activity in ip dosed Sprague-Dawley rat colitis model assessed as reduction in DNBS-induced decrease in body weight administered for 7 days 1 day before colitis induction; type: functional, organism-based; procedure, shortened: as §6
Rattus norvegicus [9] = experiment: Toxicity in Sprague-Dawley rat assessed as variation in food intake at 5 to 45 umol/kg, ip for 7days; type: organism-based; conditions: in vivo, 168 h
Rattus norvegicus [10] = experiment: Antiinflammatory activity in DNBS-induced Sprague-Dawley rat colitis model assessed as DNBS-induced macroscopic damage in colon at 15 umol/kg, ip for 7 days administered 1 day before colitis induction; type: functional; procedure, shortened: as §4
Rattus norvegicus [11] = experiment: Toxicity in Sprague-Dawley rat assessed as mortality at 5 to 45 umol/kg, ip for 7days; type: organism-based; conditions: in vivo, 168 h
Rattus norvegicus [12] = experiment: Antiinflammatory activity in DNBS-induced Sprague-Dawley rat colitis model assessed as DNBS-induced increase in spleen weight at 15 umol/kg, ip for 7 days administered 1 day before colitis induction; type: functional; procedure, shortened: as §3
Rattus norvegicus [13] = experiment: Antiinflammatory activity in DNBS-induced Sprague-Dawley rat colitis model assessed as DNBS-induced increase in colonic tissue TNFalpha level at 45 umol/kg, ip for 7 days administered 1 day before colitis induction; type: functional; procedure, shortened: as §5
Rattus norvegicus [14] = experiment: Antiinflammatory activity in DNBS-induced Sprague-Dawley rat colitis model assessed as body weight loss at 15 umol/kg, ip for 7 days administered 1 day before colitis induction; type: functional; procedure, shortened: as §6
Rattus norvegicus [15] = experiment: Antiinflammatory activity in ip dosed Sprague-Dawley rat colitis model assessed as reduction in DNBS-induced increase in colonic tissue malondialdehyde level administered for 7 days 1 day before colitis induction; type: functional, organism-based; procedure, shortened: as §2
Rattus norvegicus [16] = experiment: Toxicity in Sprague-Dawley rat assessed as behavioral changes at 5 to 45 umol/kg, ip for 7days; type: organism-based; conditions: in vivo, 168 h
Rattus norvegicus [17] = experiment: Antiinflammatory activity in DNBS-induced Sprague-Dawley rat colitis model assessed as DNBS-induced increase in spleen weight at 45 umol/kg, ip for 7 days administered 1 day before colitis induction; type: functional; procedure, shortened: as §3
Rattus norvegicus [18] = experiment: Antiinflammatory activity in DNBS-induced Sprague-Dawley rat colitis model assessed as body weight gain at 45 umol/kg, ip for 7 days administered 1 day before colitis induction; type: functional; procedure, shortened: as §6
Rattus norvegicus [19] = experiment: Antiinflammatory activity in ip dosed Sprague-Dawley rat colitis model assessed as reduction in DNBS-induced macroscopic damage in colon administered for 7 days 1 day before colitis induction; type: functional, organism-based; procedure, shortened: as §4
Rattus norvegicus [20] = experiment: Antiinflammatory activity in ip dosed Sprague-Dawley rat colitis model assessed as reduction in DNBS-induced increase in colonic tissue TNFalpha level administered for 7 days 1 day before colitis induction; type: functional, organism-based; procedure, shortened: as §5
Rattus norvegicus [21] = experiment: Toxicity in Sprague-Dawley rat assessed as variation in body weight at 5 to 45 umol/kg, ip for 7days; type: organism-based; conditions: in vivo, 168 h
Rattus norvegicus [22] = experiment: Antiinflammatory activity in ip dosed Sprague-Dawley rat colitis model assessed as reduction in DNBS-induced increase in spleen weight administered for 7 days 1 day before colitis induction; type: functional, organism-based; procedure, shortened: as §3
Rattus norvegicus [23] = experiment: Antiinflammatory activity in DNBS-induced Sprague-Dawley rat colitis model assessed as DNBS-induced macroscopic damage in colon at 5 umol/kg, ip for 7 days administered 1 day before colitis induction; type: functional; procedure, shortened: as §4
Rattus norvegicus [24] = experiment: Antiinflammatory activity in DNBS-induced Sprague-Dawley rat colitis model assessed as DNBS-induced increase in spleen weight at 5 umol/kg, ip for 7 days administered 1 day before colitis induction; type: functional; procedure, shortened: as §3
Rattus norvegicus [25] = experiment: Antiinflammatory activity in DNBS-induced Sprague-Dawley rat colitis model assessed as DNBS-induced macroscopic damage in colon at 45 umol/kg, ip for 7 days administered 1 day before colitis induction; type: functional; procedure, shortened: as §4

SMILES: O=C(Nc1ccc(Cn2cc3c(=O)[nH]cnc3n2)cc1)c1ccc(C(F)(F)F)cc1
- Ki [1]: 0.51 nM

SMILES: CCCCCCCCCCCn1cc2c(=O)[nH]cnc2n1
- Activity (Bos taurus): inactive

SMILES: O=C(Nc1ccc(F)cc1)Nc1ccc(Cn2cc3c(=O)[nH]cnc3n2)cc1
- Ki [1]: 1.15 nM

SMILES: C[C@@H]1C[C@H]2[C@@H]3CCC4=CC(=O)C=C[C@]4(C)[C@@]3(F)[C@@H](O)C[C@]2(C)[C@@]1(O)C(=O)CO
- Activity (Rattus norvegicus [2]): Active
- Activity (Rattus norvegicus [3]): Active
- Activity (Rattus norvegicus [4]): Active
- Activity (Rattus norvegicus [5]): Active
- Activity (Rattus norvegicus [6]): Active

SMILES: O=C(NCc1ccccc1)Nc1ccc(Cn2cc3c(=O)[nH]cnc3n2)cc1
- Ki [1]: 85.7 nM

SMILES: CCCCCCCCCn1cc2c(=O)[nH]cnc2n1
- Activity (Bos taurus): inactive

SMILES: O=C(Nc1ccc(Cn2cc3c(=O)[nH]cnc3n2)cc1)Nc1ccc(C(F)(F)F)cc1
- Activity (Rattus norvegicus [7]): 16.5 g
- Activity (Rattus norvegicus [2]): Active
- Activity (Rattus norvegicus [8]): Dose-dependent effect
- Activity (Rattus norvegicus [9]): Non-toxic
- Activity (Rattus norvegicus [10]): 5.6
- Ki [1]: 0.16 nM
- Activity (Rattus norvegicus [11]): Non-toxic
- Activity (Rattus norvegicus [12]): 18.9%
- Activity (Rattus norvegicus [13]): 5.8 pg/mg
- Activity (Rattus norvegicus [14]): 10.4 g
- Activity (Rattus norvegicus [15]): Dose-dependent effect
- Activity (Rattus norvegicus [16]): Non-toxic
- Activity (Rattus norvegicus [17]): 10.1%
- Activity (Rattus norvegicus [6]): Active
- Activity (Rattus norvegicus [18]): 2.3 g
- Activity (Rattus norvegicus [19]): Dose-dependent effect
- Activity (Rattus norvegicus [20]): Dose-dependent effect
- Activity (Rattus norvegicus [21]): Non-toxic
- Activity (Rattus norvegicus [22]): Dose-dependent effect
- Activity (Rattus norvegicus [23]): 6.9
- Activity (Rattus norvegicus [24]): 23.8%
- Activity (Rattus norvegicus [25]): 4.3

SMILES: CN(C)c1ccc(NC(=O)Nc2ccc(Cn3cc4c(=O)[nH]cnc4n3)cc2)cc1
- Ki [1]: 2.01 nM

Next, values leading:

- Ki [1]: 15.6 nM
SMILES: COc1ccc(C(=O)Nc2ccc(Cn3cc4c(=O)[nH]cnc4n3)cc2)cc1

- Activity (Bos taurus): inactive
SMILES: CCCCCCCCCCn1cc2c(=O)[nH]cnc2n1

- Ki [1]: 12.7 nM
SMILES: O=C(Nc1ccc(Cn2cc3c(=O)[nH]cnc3n2)cc1)c1ccccc1

- Ki [1]: 2.42 nM
SMILES: O=C(Nc1ccccc1)Nc1ccc(Cn2cc3c(=O)[nH]cnc3n2)cc1

- Ki [1]: 0.96 nM
SMILES: O=C(Nc1ccc(Cn2cc3c(=O)[nH]cnc3n2)cc1)c1ccc(F)cc1

- Ki [1]: 47.9 nM
SMILES: O=C(Cc1ccccc1)Nc1ccc(Cn2cc3c(=O)[nH]cnc3n2)cc1

- Ki [1]: 186 nM
SMILES: O=C(Nc1ccc(Cc2ccccc2)cc1)Nc1ccc(Cn2cc3c(=O)[nH]cnc3n2)cc1

- Ki [1]: 1.14 nM
SMILES: CCCCCC[C@H]([C@H](C)O)n1cnc2c(N)ncnc21 [(+)-EHNA]

- Ki [1]: 108 nM
SMILES: O=C(Nc1ccc(Cn2cc3c(=O)[nH]cnc3n2)cc1)Nc1ccc(OCc2ccccc2)cc1

- Ki [1]: 28.3 nM
SMILES: COc1ccc(NC(=O)Nc2ccc(Cn3cc4c(=O)[nH]cnc4n3)cc2)cc1
